Screening results as filed in PubChem.
Cl transport mod: modulates chloride dependent transport by human KCC2. Q9H2X9. KCC2 cells, thallium flux FluoZin-2 fluorescence. B-score of Tl+ flux slope (higher = more flux/activation; lower = inhibition) at 10 µM. actives 2.2% (n = 190,000). AID 1456;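 active = thallium flux slope and its plate-corrected score both differing from the plate sample mean at a set confidence after two filtering rounds, in either direction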;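 also: slope of fluorescence scaled to starting intensity during 10 to 20 s after thallium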
KCNQ1 block: blocks the human KCNQ1 potassium channel. AID 2642. P51787. CHO-K1 KCNQ1, FluxOR thallium flux fluorescence; active compounds read high. actives 1.3% (n = 310,000). B-score at 10 µM;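 active = compounds whose thallium flux B-score, printed positive for inhibition, exceeds three library SD while starting fluorescence stays within three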;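 also: channel opened by potassium depolarization with thallium stimulus after 20 min compound exposure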
KCNQ1 act: potentiators or activators of human KCNQ1 potassium channel. AID 2648. actives 0.35% (n = 310,000). CHO-K1 KCNQ1, thallium flux FluxOR fluorescence; active compounds read high. P51787. B-score at 10 µM;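 active = fluorescence ratio B-score, a plate-corrected score, at least three library SD, with initial intensity B-score within 5 SD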
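Assay system: stable KCNQ1 CHO-K1 line; medium: assay buffer, equal DMSO in all wells; timing: 90 min dye loading and 20 min compound exposure, both at room temperature; technique: kinetic FluxOR thallium fluorescence, 10-s 1-Hz baseline, 110-s post-stimulus read; read-out basis: B score of baseline-normalized fluorescence ratio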
hERG protect: shields human hERG channel from block by proarrhythmic agents; activation (rescue from dofetilide block), less the hit threshold, % at 10 µM; actives 0.51% (n = 310,000); AID 1511; CHO-hERG, FluxOR thallium flux, dofetilide IC70 present;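 active = activation above the mean of controls blocked by dofetilide plus 5 SD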;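 also: thallium influx through hERG after potassium depolarization seen as dye fluorescence rise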
AI-2 QS mod: modulators of Vibrio harveyi AI-2 quorum sensing system; Vibrio harveyi JMH597 AI-2 luminescence/OD600 ratio, 9 h; active compounds read low; strain lacks LuxN and CqsS sensors; 0 = neutral-control median; activity change, % at 7.5 µM; actives 0.4% (n = 300,000); AID 2094; in the data active = activity change below about -75%, passing the limit was not always enough;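 also: luminescence divided by OD600 gain over 9 h not by final OD600 alone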
Mot1-301 SUMO: blocks SUMOylation pathway, rescuing yeast Mot1-301 growth; S. cerevisiae Mot1-301 growth rescue, ATP luminescence, 38.5C; percent above DMSO median, 100 means doubled; growth rescue, % at 18.8 µM; actives 1% (n = 320,000); AID 2716;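 active = every valid replicate shows activation above 250% relative to neutral control wells; inactive = the rest, any valid replicate at or below 250%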;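 also: OY570 slx delta 5 strain wells were the positive control but not used for scaling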
Active calls of the source: *; i = inactive; ? = inconclusive; nt = no result given. Rows were chosen to be rich in hits. Some 4.2% of all compounds tested hit in one or more screens of this group.

SMILES	Cl transport mod	KCNQ1 block	KCNQ1 act	hERG protect	AI-2 QS mod	Mot1-301 SUMO
CN(C)S(=O)(=O)c1ccc(NC(=S)NC(=O)c2ccc(Br)o2)cc1	12.6*	i	i	-4.9	7.0	-3.9
CCSc1ccccc1C(=O)NCCCn1ccnc1	0.487	i	i	4.8*	5.5	-23.1
O=c1nc2ccccc2c2n1CC(CN1CCN(c3ccccc3F)CC1)N2 (stereo not drawn)	nt	i	i	-4.4	-0.7	-8.0
COc1ccc(-c2n[nH]c(=S)n2-c2cc(OC)ccc2OC)cc1	nt	i	i	-11.4	3.0	12.1
CCN(CC(=O)Nc1ccc(OC)c(Cl)c1)CC(=O)NC(C)C	0.197	i	i	-2.5	9.4	-26.1
COc1ccc(CCNC(=S)Nc2ccc(C(C)C)cc2)cc1	-0.242	i	i	-8.6	1.5	41.9
CC(=O)OCCn1c2nc(=O)[nH]c(=O)c-2nc2cc(C)c(C)cc21	nt	37*	i	-45.5	-28.7	-12.9
CC(=O)OC1c2ccccc2C(=O)N1Cc1ccccc1 (stereo not drawn)	0.0367	i	i	-9.1	22.5	16.6
COc1ccc(OC)c(/C=C/C(=O)NCCc2nc3ccccc3[nH]2)c1	-0.00156	7*	i	-9.7	15.3	3.0
CCC1C(c2ccccc2)N(C)C(c2ccccc2)CC1(O)c1ccccc1 (stereo not drawn)	nt	12*	i	-22.9	98.9	177.8
Cc1ccc(S(=O)(=O)N2CCOCC2)cc1NC(=O)COC(=O)Cc1cccs1	nt	i	i	-12.9	-1.7	-6.2
Cc1ccc(C(=O)Nc2ccc3cn[nH]c3c2)cc1S(=O)(=O)N1CCCCC1	nt	i	i	-10.2	14.2	-11.4
Cc1nc(N2CCC(C)CC2)c2c(C)c(C(=O)Nc3ccc(C(F)(F)F)cc3)sc2n1	-0.0751	10*	i	0.5	9.9	-4.5
CN(C(=O)COC(=O)CNC(=O)c1sc2ccccc2c1Cl)c1ccccc1	-2.61	i	i	-4.6	21.3	-2.3
CC(Oc1ccc2ccc(=O)oc2c1)C(=O)NCC1CCC(C(=O)O)CC1 (stereo not drawn)	nt	i	i	-3.3	1.1	-8.2
Cc1ccsc1CN(C)C(=O)CN1C(=O)NC2(CCCc3ccccc32)C1=O (stereo not drawn)	nt	nt	nt	nt	nt	1.1
Nn1c(SCC(=O)Nc2ccc(S(=O)(=O)N3CCCC3)cc2)nnc1C(F)(F)F	1.85	i	i	-8.4	15.1	27.1
O=C(Cc1ccc(Br)cc1)NC1CCN(Cc2ccccc2)CC1	nt	i	i	-12.2	10.6	282.5*
O=C(Nc1cc2c3c(c1)C1CCCC1CN3CC1CCCC21)c1ccccc1 (stereo not drawn)	0.0678	9*	i	-10.0	13.8	-9.4
CC(C)(C)Nc1nc(Nc2ccc([N+](=O)[O-])cc2)nc(NC(C)(C)C)n1	nt	8*	i	-10.7	38.6	-10.2
S=c1[nH]nc(CSCCOc2ccccc2)o1	-2.28	i	i	-6.0	0.2	-16.3
CCOC(=O)C1=C(C)N=c2s/c(=C/c3ccc(OCC(=O)O)cc3)c(=O)n2C1c1ccc(OC)cc1OC (stereo not drawn)	nt	6*	i	-6.8	15.5	-11.0
C=CCn1c2ccccc2c2nnc(SCN3C(=O)c4ccccc4C3=O)nc21	nt	6*	i	-8.5	49.9	26.2
O=C(CSc1ccccn1)Nc1nonc1[N+](=O)[O-]	nt	i	i	-9.4	-88.5*	nt
O=C(OCC(=O)N1CCc2ccccc21)c1ccc(Cl)nc1	-0.535	i	i	-9.0	0.2	-4.6
SMILES	Cl transport mod	KCNQ1 block	KCNQ1 act	hERG protect	AI-2 QS mod	Mot1-301 SUMO
CCOc1ccccc1N(CC(=O)OC)S(C)(=O)=O	0.755	i	i	4.6*	24.7	-2.9
CCN(CC)c1ccc2cc(S(=O)(=O)c3ccc(Cl)cc3)c(=O)oc2c1	i	10*	i	-8.1	17.1	-2.0
Cc1ccc(CN2CCN(/N=C/C(Br)=C\c3ccccc3)CC2)cc1	-0.825	i	16*	2.2	11.7	53.3
Cc1ccc(CNc2nc3ccccc3n3nnnc23)cc1	0.0494	i	i	1.5	23.8	-15.5
O=C(NC(=S)Nc1ccc(N2CCOCC2)cc1)c1ccccc1	nt	i	i	-11.9	22.1	9.5
CC12CCC(=O)N1C(C(=O)Nc1cccc(F)c1)CS2 (stereo not drawn)	nt	i	i	-14.2	17.7	-0.2
CC(Oc1cccc(Cl)c1)C(=O)Nc1ccc(S(=O)(=O)N(C)C2CCN(C)CC2)cc1 (stereo not drawn)	nt	nt	nt	nt	nt	-0.2
Cc1ccc(S(=O)(=O)Nc2ccccc2C(=O)N2CCCCC2C)c(C)c1NS(C)(=O)=O (stereo not drawn)	nt	i	i	-11.3	nt	-2.7
O=C(CSC1=NC(=O)C(Cc2ccccc2)C(=O)N1)Nc1ncc(Br)cc1Br (stereo not drawn)	0.2	i	i	-2.4	0.4	327.2*
O=C(N/N=C/c1ccccn1)c1ccc(Br)cc1	4.17*	i	i	-6.0	?	8.6
CSc1nc(-c2ccccc2)[nH]c(=S)c1C(C)=O	20.8*	i	44*	31.9*	19.0	nt
Cc1ccc(C(=O)NCCN2CCOCC2)cc1	0.0198	i	i	4.2	13.3	-14.1
O=C1/C(=C/c2cccc(F)c2)Oc2cc(O)ccc21	nt	14*	i	-8.4	23.3	8.3
N#Cc1c(NC(=O)C2CCCO2)sc2c1CCCCCC2 (stereo not drawn)	-1.86	i	i	-7.5	23.6	-3.1
COC(=O)c1ccc(CN(c2ccc(C(=O)O)c(O)c2)S(=O)(=O)c2ccc(Cl)c([N+](=O)[O-])c2)cc1	nt	7*	i	-18.4	28.2	-35.3
CC(C)C[C@H](N)c1nnc(S(=O)(=O)Cc2ccc(F)cc2)o1	-2.06	i	i	-9.7	-87.7*	-25.2
Cc1cccc(N=Nc2c(C)c(C#N)c(O)[nH]c2=O)c1	nt	i	i	-10.3	-0.8	-10.2
CCC(C)[C@H](NS(=O)(=O)c1ccc(C)cc1)C(=O)N1CCC(C(=O)N[C@@H](Cc2ccccc2)C(=O)O)CC1 (stereo partly drawn)	nt	i	i	-5.2	8.1	-4.2
Cc1cc(NCc2ccccn2)n2nc(C)c(-c3ccccc3)c2n1	-1.17	6*	i	-16.9	15.5	-31.3
Cc1c(Cl)cccc1NC(=S)NCc1ccco1	0.0118	i	i	-6.3	4.8	-3.5
CCOC(=O)c1c(CSc2cccs2)n(C)c2cc(Br)c(O)c(CN(C)C)c12	-1.05	i	i	-20.8	0.2	-17.0
CC(C)CC(CO)N1CCN(C(=O)c2ccc(Cl)cc2)CCC1=O (stereo not drawn)	nt	i	i	-7.6	13.4	11.0
O=C(Cc1ccc(Cl)cc1)NNC(=S)NC(=O)c1cccnc1	0.141	i	i	-8.8	-87.6*	-11.9
CCCCc1nc(SCC(=O)N2CCOCC2)c2c(=O)n(C)c(=O)n(C)c2n1	nt	i	i	-2.8	4.0	3.1
CC(NC(=O)CCC(=O)c1ccccc1)c1ccc(F)cc1 (stereo not drawn)	nt	i	i	-16.0	4.6	78.5
